Measured values: ChEMBL document CHEMBL4024803, “New Steroidal 4-Aminoquinolines Antagonize Botulinum Neurotoxin Serotype A in Mouse Embryonic Stem Cell Derived Motor Neurons in Postintoxication Model” (J Med Chem, 2018)

What was measured:
[1] = target: Botulinum neurotoxin type A (Clostridium botulinum) (UniProt P0DPI0); assay: Inhibition of Clostridium botulinum BoNT/A holotoxin-mediated SNAP-25 cleavage in mouse HBG3 cell-derived motor neurons preincubated for 30 mins followed by intoxication measured after 4 hrs by Western blot method
[2] = target: Botulinum neurotoxin type A (Clostridium botulinum) (UniProt P0DPI0); assay: Inhibition of Clostridium botulinum BoNT/A holotoxin-mediated SNAP-25 cleavage in mouse HBG3 cell-derived motor neurons assessed as full length of SNAP-25 at 10 uM preincubated for 30 mins followed by intoxication measured after 4 hrs by Western blot method relative to control; parameters: scale not given: the % may be the effect or the level left
[3] = target: Botulinum neurotoxin type A (Clostridium botulinum) (UniProt P0DPI0); assay: (§1) Inhibition of Clostridium botulinum BoNT/A light chain using P39 as substrate preincubated for 10 mins followed by substrate addition measured after 10 mins by HPLC method
[4] = target: Botulinum neurotoxin type A (Clostridium botulinum, UniProt P0DPI0); assay: as §1
[5] = target: Botulinum neurotoxin type A (Clostridium botulinum) (UniProt P0DPI0); assay: Inhibition of Clostridium botulinum BoNT/A light chain at 20 uM using P39 as substrate preincubated for 10 mins followed by substrate addition measured after 10 mins by HPLC method relative to control
Summary of the method: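 Purified BoNT/A light chain (20 nM) with 0.2 mg/mL BSA in 50 mM HEPES pH 7.4, preincubated with compound for 10 min at room temperature. Cleavage fragments were separated by reversed-phase HPLC (214/280 nm). Percent inhibition was taken from fragment peak areas with vs without compound. Mean of three experiments.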

[6] = Distribution co-efficient, log D of the compound at pH 1 by reversed-phase thin-layer chromatographic method; assay type: physicochemical; settings: buffer
Summary of the method: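 Reversed-phase thin-layer chromatography at pH 1, mobile phase MeOH/HCl (70/30).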

[7] = target: Botulinum neurotoxin type A (Clostridium botulinum) (UniProt P0DPI0); assay: Inhibition of Clostridium botulinum BoNT/A holotoxin-mediated SNAP-25 cleavage in mouse HBG3 cell-derived motor neurons assessed as full length of SNAP-25 at 20 uM preincubated for 30 mins followed by intoxication measured after 4 hrs by Western blot method relative to control; parameters: scale not given: the % may be the effect or the level left
[8] = Distribution co-efficient, log D of the compound at pH 10 by reversed-phase thin-layer chromatographic method; assay type: physicochemical; settings: buffer
Summary of the method: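 Reversed-phase thin-layer chromatography at pH 10, mobile phase acetone/NH3/H2O (85/5/10).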

[9] = target: Botulinum neurotoxin type A (Clostridium botulinum) (UniProt P0DPI0); assay: Inhibition of Clostridium botulinum BoNT/A holotoxin-mediated SNAP-25 cleavage in mouse HBG3 cell-derived motor neurons assessed as full length of SNAP-25 at 20 uM treated at 30 mins post intoxication by Western blot method relative to control; parameters: scale not given: the % may be the effect or the level left
[10] = target: Botulinum neurotoxin type A (Clostridium botulinum) (UniProt P0DPI0); assay: Inhibition of Clostridium botulinum BoNT/A holotoxin-mediated SNAP-25 cleavage in mouse HBG3 cell-derived motor neurons assessed as full length of SNAP-25 at 20 uM treated at 60 mins post intoxication by Western blot method relative to control; parameters: scale not given: the % may be the effect or the level left

SMILES: N#Cc1ccc(-c2ccc(-c3ccc(CNCCCCNc4ccnc5ccccc45)cc3)s2)cc1
- inhibition [1]: Dose-dependent effect
- Activity [2]: 18%
- inhibition [3]: Dose-dependent effect
- IC50 [4]: 9.3 µM
- inhibition [5]: 67%
- chromatographic logD [6]: 2.93
- Activity [7]: 39%

SMILES: CC(CCCNCc1ccc(-c2csc3ccc(F)cc23)cc1)Nc1ccnc2ccccc12 (stereo unspecified)
- inhibition [1]: Dose-dependent effect
- Activity [2]: 62%
- chromatographic logD [8]: 3.98
- inhibition [3]: Dose-dependent effect
- IC50 [4]: 8.8 µM
- inhibition [5]: 69%
- Activity [7]: 62%

SMILES: CC(CCN(C)CC12CC3CC(CC(C3)C1)C2)Nc1ccnc2ccccc12 (stereo unspecified)
- inhibition [1]: Dose-dependent effect
- Activity [2]: 47%
- inhibition [3]: Dose-dependent effect
- IC50 [4]: 5.2 µM
- inhibition [5]: 51%
- Activity [7]: 46%

SMILES: CC(CCNCCC12CC3CC(CC(C3)C1)C2)Nc1ccnc2cc(Cl)ccc12 (stereo unspecified)
- inhibition [5]: 64%

SMILES: CC(CCCNCc1ccc(-c2csc3ccc(C#N)cc23)cc1)Nc1ccnc2ccccc12 (stereo unspecified)
- inhibition [1]: Dose-dependent effect
- Activity [2]: 34%
- chromatographic logD [8]: 3.67
- inhibition [3]: Dose-dependent effect
- IC50 [4]: 10.2 µM
- inhibition [5]: 61%
- Activity [7]: 53%

SMILES: N#Cc1ccc2c(-c3ccc(CNCCCCCCNc4ccnc5ccccc45)cc3)csc2c1
- inhibition [5]: 8%

SMILES: N#Cc1ccc2scc(-c3ccc(CNCCCCCCNc4ccnc5ccccc45)cc3)c2c1
- inhibition [1]: Dose-dependent effect
- Activity [2]: 36%
- chromatographic logD [8]: 3.85
- inhibition [3]: Dose-dependent effect
- IC50 [4]: 3.3 µM
- inhibition [5]: 75%
- Activity [7]: 43%

SMILES: CC(CCNCCC12CC3CC(CC(C3)C1)C2)Nc1ccnc2ccccc12 (stereo unspecified)
- inhibition [5]: 42%

SMILES: CC(CCNCC12CC3CC(CC(C3)C1)C2)Nc1c(F)cnc2cc(Cl)ccc12 (stereo unspecified)
- inhibition [1]: Dose-dependent effect
- Activity [2]: 31%
- chromatographic logD [8]: 3.24
- inhibition [5]: 15%
- Activity [7]: 35%

SMILES: N#Cc1ccc(-c2ccc(-c3cccc(CNCCCCCCNc4ccnc5ccccc45)c3)s2)cc1
- inhibition [1]: Dose-dependent effect
- Activity [2]: 46%
- inhibition [3]: Dose-dependent effect
- IC50 [4]: 8.7 µM
- inhibition [5]: 68%
- chromatographic logD [6]: 3.08
- Activity [7]: 71%

SMILES: N#Cc1ccc(-c2ccc(-c3ccc(CNCCNc4ccnc5cc(Cl)ccc45)cc3)s2)cc1
- inhibition [5]: 36%

SMILES: N#Cc1ccc(-c2ccc(-c3ccc(CNCCCCCCNc4ccnc5ccccc45)cc3)s2)cc1
- inhibition [1]: Dose-dependent effect
- Activity [2]: 22%
- inhibition [3]: Dose-dependent effect
- IC50 [4]: 3.4 µM
- inhibition [5]: 70 to 80%
- chromatographic logD [6]: 3.08
- Activity [7]: 48%

SMILES: CN(CCCNc1ccnc2ccccc12)CCC12CC3CC(CC(C3)C1)C2
- inhibition [5]: 31%

SMILES: CC(=O)O[C@H]1C[C@H]2[C@@H]([C@H](OC(C)=O)C[C@@H]3C[C@H](N)CC[C@@]32C)[C@@H]2CC[C@H]([C@H](C)CCCN(C)CCCC(C)Nc3ccnc4ccccc34)[C@@]12C (mixture of isomers)
- inhibition [1]: Dose-dependent effect
- Activity [2]: 20%
- inhibition [3]: Dose-dependent effect
- IC50 [4]: 0.7 µM
- inhibition [5]: 85%
- chromatographic logD [6]: 2.38
- Activity [7]: 41%

SMILES: CC(CCNc1ccnc2ccccc12)NCCC12CC3CC(CC(C3)C1)C2 (stereo unspecified)
- inhibition [1]: Dose-dependent effect
- Activity [2]: 23%
- Activity [7]: 24%

SMILES: N#Cc1ccc(-c2ccc(-c3ccc(CNCCCCCCCCNc4ccnc5cc(Cl)ccc45)cc3)s2)cc1
- inhibition [5]: 14%

SMILES: CC(CCNc1ccnc2cc(Cl)ccc12)NCC12CC3CC(CC(C3)C1)C2 (stereo unspecified)
- inhibition [1]: Dose-dependent effect
- Activity [2]: 29%
- chromatographic logD [8]: 3.4
- inhibition [3]: Dose-dependent effect
- IC50 [4]: 2.7 µM
- inhibition [5]: 65%
- Activity [7]: 30%

SMILES: CN(CCCCCCNc1ccnc2ccccc12)Cc1ccc(-c2ccc(-c3ccc(C#N)cc3)s2)cc1
- inhibition [5]: 55%

SMILES: N#Cc1ccc2scc(-c3ccc(CNCCCCNc4ccnc5ccccc45)cc3)c2c1
- inhibition [1]: Dose-dependent effect
- Activity [2]: 21%
- chromatographic logD [8]: 3.67
- inhibition [3]: Dose-dependent effect
- IC50 [4]: 4.6 µM
- inhibition [5]: 84%
- Activity [7]: 26%

SMILES: CC(=O)O[C@H]1C[C@H]2[C@@H]([C@H](OC(C)=O)C[C@@H]3C[C@H](N)CC[C@@]32C)[C@@H]2CC[C@H]([C@H](C)CCCNC(C)CCCNc3ccnc4ccccc34)[C@@]12C (mixture of isomers)
- inhibition [1]: Dose-dependent effect
- Activity [2]: 86%
- inhibition [3]: Dose-dependent effect
- IC50 [4]: 3 µM
- inhibition [5]: 75%
- chromatographic logD [6]: 2.21
- Activity [9]: 50%
- Activity [7]: 87%
- Activity [10]: 22%

SMILES: CN(CCCCNc1ccnc2ccccc12)Cc1ccc(-c2csc3ccc(F)cc23)cc1
- inhibition [1]: Dose-dependent effect
- Activity [2]: 44%
- chromatographic logD [8]: 3.98
- inhibition [5]: 46%
- Activity [7]: 55%

SMILES: CC(CCNCC12CC3CC(CC(C3)C1)C2)Nc1c(F)cnc2ccccc12 (stereo unspecified)
- inhibition [1]: Dose-dependent effect
- Activity [2]: 24%
- chromatographic logD [8]: 3.09
- Activity [7]: 23%

SMILES: CC(=O)O[C@H]1C[C@H]2[C@@H]([C@H](OC(C)=O)C[C@@H]3C[C@H](NCCCCCCNc4ccnc5cc(Cl)ccc45)CC[C@@]32C)[C@@H]2CC[C@H]([C@H](C)CCCNCCCCCCNc3ccnc4cc(Cl)ccc34)[C@@]12C
- inhibition [1]: Dose-dependent effect
- Activity [2]: 70%
- inhibition [3]: Dose-dependent effect
- IC50 [4]: 12.4 µM
- inhibition [5]: 90%
- Activity [9]: 36%
- Activity [7]: 84%
- Activity [10]: 20%

SMILES: N#Cc1ccc(-c2ccc(-c3ccc(CNCCCCCCNc4ccnc5cc(Cl)ccc45)cc3)s2)cc1
- inhibition [5]: 30%

SMILES: C#Cc1ccc(-c2ccc(-c3ccc(CNCCCCCCCCNc4ccnc5ccccc45)cc3)s2)cc1
- inhibition [5]: 53%

SMILES: CC(=O)O[C@H]1C[C@H]2[C@@H]([C@H](OC(C)=O)C[C@@H]3C[C@H](N)CC[C@@]32C)[C@@H]2CC[C@H]([C@H](C)CCCN(C)CCCCNc3ccnc4ccccc34)[C@@]12C
- inhibition [1]: Dose-dependent effect
- Activity [2]: 70%
- inhibition [3]: Dose-dependent effect
- IC50 [4]: 1.5 µM
- inhibition [5]: 52%
- chromatographic logD [6]: 2.11
- Activity [7]: 69%

SMILES: CC(=O)O[C@H]1C[C@H]2[C@@H]([C@H](OC(C)=O)C[C@@H]3C[C@H](N)CC[C@@]32C)[C@@H]2CC[C@H]([C@H](C)CCCNCCCC(C)Nc3ccnc4ccccc34)[C@@]12C (mixture of isomers)
- inhibition [1]: Dose-dependent effect
- Activity [2]: 67%
- inhibition [3]: Dose-dependent effect
- IC50 [4]: 2.7 µM
- inhibition [5]: 71%
- chromatographic logD [6]: 2.28
- Activity [9]: 38%
- Activity [7]: 69%
- Activity [10]: 22%

SMILES: Fc1ccc2scc(-c3ccc(CNCCCCNc4ccnc5ccccc45)cc3)c2c1
- inhibition [5]: 34%

SMILES: C#Cc1ccc(-c2ccc(-c3ccc(CNCCNc4ccnc5cc(Cl)ccc45)cc3)s2)cc1
- inhibition [5]: 19%

SMILES: CC(=O)O[C@H]1C[C@H]2[C@@H]([C@H](OC(C)=O)C[C@@H]3C[C@H](N)CC[C@@]32C)[C@@H]2CC[C@H]([C@H](C)CCCNCCCC(=O)Nc3ccnc4cc(Cl)ccc34)[C@@]12C
- inhibition [5]: 37%

SMILES: CC(CCNCCC12CC3CC(CC(C3)C1)C2)Nc1c(F)cnc2cc(Cl)ccc12 (stereo unspecified)
- inhibition [1]: Dose-dependent effect
- Activity [2]: 30%
- chromatographic logD [8]: 4.33
- inhibition [5]: 2%
- Activity [7]: 29%

SMILES: CN(CCCNc1ccnc2cc(Cl)ccc12)CC12CC3CC(CC(C3)C1)C2
- inhibition [1]: Dose-dependent effect
- Activity [2]: 51%
- chromatographic logD [8]: 3.24
- inhibition [3]: Dose-dependent effect
- IC50 [4]: 8.8 µM
- inhibition [5]: 71%
- Activity [9]: 46%
- Activity [7]: 56%
- Activity [10]: 39%

SMILES: CC(CCCN(C)Cc1ccc(-c2csc3ccc(F)cc23)cc1)Nc1ccnc2ccccc12 (stereo unspecified)
- inhibition [5]: 48%

SMILES: CC(CCNCCC12CC3CC(CC(C3)C1)C2)Nc1c(F)cnc2ccccc12 (stereo unspecified)
- inhibition [1]: Dose-dependent effect
- Activity [2]: 30%
- chromatographic logD [8]: 4.13
- Activity [7]: 32%

SMILES: CN(CCCNc1ccnc2ccccc12)CC12CC3CC(CC(C3)C1)C2
- inhibition [1]: Dose-dependent effect
- Activity [2]: 30%
- inhibition [5]: 30%
- Activity [7]: 31%

SMILES: N#Cc1ccc2c(-c3ccc(CNCCCCNc4ccnc5ccccc45)cc3)csc2c1
- inhibition [5]: 23%

SMILES: Fc1ccc2scc(-c3ccc(CNCCCCCCNc4ccnc5ccccc45)cc3)c2c1
- inhibition [5]: 56%
